Screening results from PubChem BioAssay.
A selection: hits, their analogues and other compounds. The true share with any hit is near 9.6%.
TNAP inh hi DEA: blocks human TNAP under high phosphate acceptor concentration; purified TNAP, CDP-star luminescence, 1 M DEA; inhibition, % at 20 µM; 200,000 compounds, 0.03% hits;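 active means over 50% inhibition of tissue-nonspecific alkaline phosphatase at 20 µM in the single-dose screen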;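 further: plate controls were DMSO wells for no effect and EDTA-quenched wells as full inhibition for full effect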
Target sequence (P05186 whole entry, looked up): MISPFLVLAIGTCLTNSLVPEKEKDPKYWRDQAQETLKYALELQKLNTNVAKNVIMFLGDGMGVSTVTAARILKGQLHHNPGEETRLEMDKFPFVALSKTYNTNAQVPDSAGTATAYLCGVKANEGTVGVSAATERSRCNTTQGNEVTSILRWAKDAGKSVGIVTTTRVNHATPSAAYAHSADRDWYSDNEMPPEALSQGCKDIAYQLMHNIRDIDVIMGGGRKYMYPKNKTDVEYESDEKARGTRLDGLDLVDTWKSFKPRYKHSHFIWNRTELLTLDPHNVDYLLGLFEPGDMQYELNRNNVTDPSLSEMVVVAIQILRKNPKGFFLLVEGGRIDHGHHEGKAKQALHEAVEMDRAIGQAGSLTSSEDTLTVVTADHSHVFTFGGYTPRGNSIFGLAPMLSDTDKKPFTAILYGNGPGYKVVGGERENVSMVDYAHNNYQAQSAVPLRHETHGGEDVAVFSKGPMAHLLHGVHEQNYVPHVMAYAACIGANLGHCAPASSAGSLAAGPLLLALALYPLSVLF
HCT116 bCat-KO: beta-catenin-lacking colon tumor cell growth suppression; HCT116 beta-catenin knockout viability, CellTiter-Glo, 60 h; hits give low values; viability, % at 10 µM; 140,000 compounds, 1.5% hits;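 active means viability at or under a set limit, the compound median less 4 SD, cut at about 6% in these data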;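 further: 0% = Hyamine 1622 control at 20 µM and 100% = untreated cell control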
HCT116 PTEN-null: PTEN-deleted cell growth suppression | viability, % at 10 µM | HCT116 PTEN-null viability, CellTiter-Glo, 60 h; hits give low values | 140,000 compounds, 1.2% hits;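 active means viability at or below a set limit, 4 SD under the median of all tested compounds, cut at about 3.7% in these data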;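 further: PTEN knockout HCT116 line with beta catenin targeted HCT116 as companion control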
TNAP act hiacc: TNAP (human) activation, high acceptor; activation factor at 20 µM; P05186; purified TNAP, CDP-star luminescence, 1 M DEA, 30 min; hits give high values; 0 = EDTA background, 1 = DMSO-only activity; 200,000 tested, under 10 active;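 active means activation factor at least 2 at 20 µM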
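Control set: EDTA negative control, DMSO positive control / Assay system: human TNAP / Quantity: TNAP 1/800 final / Evaluation: TNAP activation factor scaled between EDTA and DMSO control wells / Measured by: luminescent substrate turnover signal / Compound dosing: one dose, 20 µM / Times: 30 min enzyme reaction at room temperature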
L major viab: inhibitors of Leishmania major promastigote growth | Leishmania major promastigotes, resazurin fluorescence viability | inhibition, % at 10 µM | 200,000 compounds, 9% hits; in the data active means inhibition above about 50%;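 further: promastigotes grown with compound for 44 hours at 28 °C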
TNAP inh noacc: inhibitors of human TNAP without phosphate acceptor. purified TNAP, CDP-star luminescence, 30 min. inhibition, % at 20 µM. 200,000 compounds, 0.26% hits;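 active means tissue-nonspecific alkaline phosphatase inhibition above about 50% at 20 µM in the single-dose screen, limit read from the data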;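 further: 0% = DMSO negative control and 100% = EDTA positive control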
An asterisk follows results filed as active; x = no result given.

SMILES	TNAP inh hi DEA	HCT116 bCat-KO	HCT116 PTEN-null	TNAP act hiacc	L major viab	TNAP inh noacc
O=C(CSc1nc2ccccc2c(=O)n1-c1ccc(F)cc1)Nc1ccc2c(c1)CCC2	3	74	70	1	81*	-23
O=C(CN(c1ccc(F)cc1)S(=O)(=O)c1ccc2c(c1)OCCO2)NCc1ccncc1	-2	94	99	1	92*	-7
COc1ccc2cc(CN(CC3CCCO3)C(=S)Nc3ccccc3)c(=O)[nH]c2c1 (stereo not given)	-5	x	x	1.1	26	-4
COc1ccc(C)cc1NC(=O)CCC(=O)Nc1ccc2nc(N3CCN(C)CC3)cc(C)c2c1	-7	82	79	1.1	91*	-12
O=C(CSc1nc2ccccc2c(=O)n1-c1ccc(F)cc1)Nc1ccc(Cl)c(S(=O)(=O)N2CCOCC2)c1	-3	79	81	1	95*	-6
Nc1c2c(nc3ccc(Br)cc13)N(C1CCCCC1)CC2	6	x	x	0.9	101*	-5
Cc1cc(C)c(S(=O)(=O)NCCOc2ccccc2)c(C)c1-n1cnnn1	-4	x	x	1	9	3
O=S(=O)(NC1CCCCC1Sc1ncccn1)c1ccccc1 (stereo not given)	-1	92	99	1	65*	-16
COc1cc(SC)ccc1C(=O)OC(C)C(=O)NC1CCCC1 (stereo not given)	-2	x	x	1	-5	-9
Cc1cc(Cl)cc(Br)c1OCCCNCC(C)O (stereo not given)	-2	x	x	1	30	-8
CCOc1c(Br)cc(C(N)=O)cc1OCc1ccccc1	-3	66	83	1	-1	-4
CCn1c(C(C)NC(=O)c2cccc(C)c2)n[nH]c1=S (stereo not given)	1	x	x	1	-2	4
Oc1ccccc1-c1csc(-c2ccccc2)n1	-1	x	x	1	-1	-3
O=S(=O)(NC1c2cccc3cccc(c23)C1N1CCNCC1)c1ccccc1 (stereo not given)	-3	66	66	1	23	-12
COc1ccc(S(=O)(=O)NCC(c2cccnc2)N2CCN(c3ccc(F)cc3)CC2)cc1C (stereo not given)	-1	71	66	1	96*	-9
COc1ccc2nc(C)cc(SCC(=O)N/N=C/c3ccccc3)c2c1	3	81	88	1	47	-28
CCc1ccc(NC(=O)N(CCCN2CCOCC2)C(C)c2cc3cccc(OC)c3o2)cc1 (stereo not given)	-5	81	61	1.1	54*	-3
O=C(COC(=O)c1ccc([N+](=O)[O-])o1)Nc1cccc(S(=O)(=O)N2CCCCC2)c1	-1	x	x	1	-9	-12
COc1ccc(NS(=O)(=O)c2ccc(N3CCOCC3)c(NC(=O)c3ccc(F)cc3)c2)cc1	-4	48	33	1	72*	1
COc1ccc(NC(=S)Nc2cc(S(=O)(=O)N3CCCCC3)ccc2OC)cc1	0	96	99	1	91*	-27
CCc1nn(C(C)C(=O)NCCN2CCN(c3cccc(C)c3C)CC2)c(=O)c2cc3occc3n12 (stereo not given)	-2	2.5*	5	1	85*	0
O=C(CSCc1ccc([N+](=O)[O-])cc1)Nc1ccccc1C(=O)O	-5	x	x	1.1	-8	-12
CC(C)CN(C)C(=O)CCc1nnc(Cc2cccc(C(F)(F)F)c2)o1	-1	x	x	1	-5	-8
COc1ccc(C(=O)NC(Nc2ccccc2)C(Cl)(Cl)Cl)cc1 (stereo not given)	-2	62	68	1	99*	-9
Nc1c(S(=O)(=O)c2ccccc2)c2nc3ccccc3nc2n1Cc1ccco1	1	62	44	1	77*	5
CCOC(=O)c1[nH]ncc1CN1CCCC(C(=O)c2ccc(C(C)(C)C)cc2)C1 (stereo not given)	-5	x	x	1.1	74*	-9
O=C(N/N=C\c1ccc2c(c1)OCO2)c1ccc(Cn2cc(Br)c([N+](=O)[O-])n2)o1	0	x	x	1	83*	6
Cn1c(C(=O)N2CCN(c3nc4ccccc4s3)CC2)cc2sccc21	-2	89	90	1	-2	-8
Cc1ccc(NC2=Nc3ccccc3N3C2=Nc2c(c(C)nn2-c2ccccc2)C3c2ccc(O)c(O)c2)cc1 (stereo not given)	3	1.2*	1.1*	1	86*	-4
CC(C)(C)C(C(Oc1ccc(Cl)cc1)n1cncn1)n1nnnc1C(c1cccc(Cl)c1)N1CCCCC1 (stereo not given)	-6	5.7*	15	1.1	65*	-8
